In ChEMBL document CHEMBL3272052, “Imidazo[1,2-a]-s-triazine nucleosides. Synthesis and antiviral activity of the N-bridgehead guanine, guanosine, and guanosine monophosphate analogues of imidazo[1,2-a]-s-triazine” (J Med Chem, 1978) one finds inhibition data, which are given here for seven compounds.

Format in all cases: functional, organism-based
Test [1] has as its system Enterovirus. Put plainly: Antiviral activity against Rhinovirus 1A infected in human KB cells assessed as inhibition of virus-induced cytopathic effect after 72 hrs by microscopic analysis relative to control.
In test [2] the test system is Enterovirus. Put plainly: Antiviral activity against Rhinovirus 2 infected in human KB cells assessed as inhibition of virus-induced cytopathic effect after 72 hrs by microscopic analysis relative to control.
The test system of test [3] is Enterovirus. Put plainly: Antiviral activity against Rhinovirus 8 infected in human KB cells assessed as inhibition of virus-induced cytopathic effect after 72 hrs by microscopic analysis relative to control.
Test [4] deals with Enterovirus. The test can be described thus: Antiviral activity against Rhinovirus 13 infected in human KB cells assessed as inhibition of virus-induced cytopathic effect after 72 hrs by microscopic analysis relative to control. An outline of the steps:
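KB (human nasopharyngeal carcinoma) monolayers, 19-24 h old, were infected with 320 CCID50 of virus. Compound was added within 15 min at one-half-log dilutions from 1000 to 1 µg/mL. After 72 h at 37 °C, CPE and cytotoxicity were scored microscopically (0-4). The virus rating sums the control-minus-treated CPE scores over all levels, halving any level showing partial toxicity.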

For test [5], the system named is Enterovirus. Put plainly: Antiviral activity against Rhinovirus 30 infected in human KB cells assessed as inhibition of virus-induced cytopathic effect after 72 hrs by microscopic analysis relative to control.

The source made the active and inactive calls. The rule behind the calls is not given here.

For `Nc1nc(=O)n2ccn([C@@H]3O[C@H](CO)[C@@H](O)[C@H]3O)c2n1`, the inhibition entry in the test with Enterovirus [1] and with Enterovirus [2] was “Active” throughout. The inhibition result in the test on Enterovirus [3], in the test with Enterovirus [4] and in the test with Enterovirus [5] was “inactive” throughout.

On to `Nc1nc(=O)n2ccn([C@@H]3O[C@H](COP(=O)(O)O)[C@@H](O)[C@H]3O)c2n1`, for which the inhibition entry with Enterovirus [1], in the test on Enterovirus [3], in the test with Enterovirus [4] and in the test with Enterovirus [5] was “inactive” each time. For the same compound, the inhibition result in the test on Enterovirus [2] is “Active”.

As for `Nc1nc(=O)n2ccn([C@@H]3O[C@H](COC(=O)c4ccccc4)[C@@H](OC(=O)c4ccccc4)[C@H]3OC(=O)c3ccccc3)c2n1`, the inhibition result in the test with Enterovirus [4] is “inactive”.

Turning to `O=c1nc2n([C@@H]3O[C@H](CO)[C@@H](O)[C@H]3O)ccn2c(=O)[nH]1`, the inhibition result in the test on Enterovirus [4] is “inactive”.

As for `O=c1[nH]c(=O)n2ccnc2[nH]1`, the inhibition entry in the test with Enterovirus [4] is “inactive”.

Turning to `Nc1nc(=O)n2cc[nH]c2n1`, the inhibition result in the test with Enterovirus [1], with Enterovirus [2], in the test on Enterovirus [3], with Enterovirus [4] and in the test on Enterovirus [5] was “Active” in each case.

Turning to `NC(=O)c1ncn([C@@H]2O[C@H](CO)[C@@H](O)[C@H]2O)n1`, the inhibition entry in the test with Enterovirus [1], with Enterovirus [2], in the test on Enterovirus [3], with Enterovirus [4] and with Enterovirus [5] was “Active” in each case.
